Results as given in ChEMBL document CHEMBL3779838, “Inhibitory effect of flavonoids on human glutaminyl cyclase” (Bioorg Med Chem, 2016).

Key:
[1] = target: T1, Glutaminyl-peptide cyclotransferase (Homo sapiens, UniProt Q16769); assay: Inhibition of human recombinant glutaminyl cyclase expressed in Escherichia coli using H-Gln-Gln-H substrate measured for 15 mins by spectrophotometry
Method in brief: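 Recombinant hQC expressed in E. coli is tested in a glutamic acid dehydrogenase-coupled reaction: 0–4 mM H-Gln-Gln-H, 30 units/ml GDH, 0.5 mM NADH/H+, 15 mM α-ketoglutaric acid, 0.05 M Tris–HCl pH 8.0. Inhibitor is added at several concentrations with the enzyme to start the reaction, and A340 loss is read over 15 min. IC50 is read graphically from log concentration vs % inhibition. Triplicate.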
Target sequence in this assay (Q16769 whole entry): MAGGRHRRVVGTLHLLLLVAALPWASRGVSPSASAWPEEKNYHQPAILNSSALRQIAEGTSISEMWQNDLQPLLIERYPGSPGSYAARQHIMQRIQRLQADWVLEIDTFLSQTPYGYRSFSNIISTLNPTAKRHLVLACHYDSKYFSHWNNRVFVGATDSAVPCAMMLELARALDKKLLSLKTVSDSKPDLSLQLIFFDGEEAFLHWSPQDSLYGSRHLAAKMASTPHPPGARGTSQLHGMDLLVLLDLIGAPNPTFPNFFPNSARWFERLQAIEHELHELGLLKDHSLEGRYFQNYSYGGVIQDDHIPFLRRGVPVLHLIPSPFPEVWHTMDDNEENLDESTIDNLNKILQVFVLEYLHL

[2] = target: T1, Glutaminyl-peptide cyclotransferase; assay: Inhibition of human recombinant glutaminyl cyclase expressed in Escherichia coli at 100 uM using H-Gln-Gln-H substrate measured for 15 mins by spectrophotometry relative to control
Target sequence in this assay (Q16769 29-361 limits assumed): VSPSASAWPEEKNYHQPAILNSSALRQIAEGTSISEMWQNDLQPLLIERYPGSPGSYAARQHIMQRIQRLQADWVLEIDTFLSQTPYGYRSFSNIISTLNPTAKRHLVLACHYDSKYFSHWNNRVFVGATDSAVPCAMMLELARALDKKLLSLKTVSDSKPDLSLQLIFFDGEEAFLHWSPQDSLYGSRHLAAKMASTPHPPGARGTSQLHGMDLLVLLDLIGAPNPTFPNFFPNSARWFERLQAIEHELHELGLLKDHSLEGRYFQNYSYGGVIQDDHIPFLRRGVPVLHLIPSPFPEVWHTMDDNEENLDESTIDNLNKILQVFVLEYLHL

IC50 [1] [µM] | inhibition [2] [%] | Structure (SMILES)
45.2 | 71.8 | O=c1cc(-c2ccc(O)cc2)oc2cc(O)ccc12
– | 71.7 | COc1ccc(-c2cc(=O)c3c(O)cc(O)cc3o2)c(OC)c1
– | 75.2 | O=c1cc(-c2ccc(O)cc2)oc2cc(O)cc(O)c12
– | 75.2 | COc1ccc(-c2cc(=O)c3ccc(O)cc3o2)cc1
